# Test results taken from ChEMBL document CHEMBL2321650, “Novel HldE-K inhibitors leading to attenuated Gram negative bacterial virulence” (J Med Chem, 2013).
# Assays:
# [1] = Inhibition of Escherichia coli O18:K1 C7 hldE-K expressed in Escherichia coli BL21 using beta-heptose 7-phosphate as substrate incubated for 30 mins prior to substrate addition measured after 30 mins by luminescence assay
# Procedure, shortened: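 E. coli HldE (His-tagged, IPTG-induced, Ni-NTA-purified), 3 nM, preincubated 30 min at room temperature with inhibitor in Hepes pH 7.5, MnCl₂, KCl, 0.012% Triton-X100, DTT, MBP. Reaction with 0.2 μM heptose 7-phosphate and 0.2 μM ATP, 30 min at room temperature. Remaining ATP read by luciferase/luciferin luminescence; 6−10 concentrations fitted to a Langmuir model for IC50.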
# [2] = tested on: Escherichia coli; assay: Antimicrobial activity against acrAB, tolC-deficient Escherichia coli str. K-12 substr. MG1655 after overnight incubation in presence of erythromycin; assay type: functional
# Procedure, shortened: (§1)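 Broth microdilution MIC in cation-adjusted MHB, final inoculum 5 × 10⁵ CFU/mL from early-to-log preculture; serial compound dilutions in 2% DMSO, overnight at 35 °C, growth scored visually. Each strain tested with and without erythromycin (1 μg/mL for K12 ΔacrAB ΔtolC, 8 μg/mL for K1 wild type, 1 μg/mL for K1 ΔtolC).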
# [3] = tested on: Escherichia coli; assay: Antimicrobial activity against tolC-deficient Escherichia coli O18:K1:H7 after overnight incubation in absence of erythromycin; assay type: functional; procedure, shortened: as §1
# [4] = tested on: Escherichia coli; assay: Antimicrobial activity against acrAB, tolC-deficient Escherichia coli str. K-12 substr. MG1655 after overnight incubation in absence of erythromycin; assay type: functional; procedure, shortened: as §1
# [5] = tested on: Escherichia coli; assay: Antimicrobial activity against tolC-deficient Escherichia coli O18:K1:H7 after overnight incubation in presence of erythromycin; assay type: functional; procedure, shortened: as §1
# [6] = Inhibition of Escherichia coli O18:K1 C7 ribokinase expressed in Escherichia coli BL21 using D-ribose as substrate incubated for 30 mins prior to substrate addition measured after 30 mins by luminescence assay
# Procedure, shortened: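 Ribokinase run as the HldE kinase assay: purified E. coli ribokinase at 0.6 nM, 3 μM D-ribose, 3 μM ATP. Inhibitor preincubated 30 min, reaction run 30 min at room temperature, luciferase luminescence read-out, IC50 from 6−10 concentrations.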
# [7] = tested on: HepG2; assay: Cytotoxicity against human HepG2 cells after overnight incubation by one cell proliferation assay; assay type: cell-based
# Procedure, shortened: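 HepG2 cells at 2 × 10⁴ per well in EMEM with 10% FBS, grown overnight at 37 °C in 5% CO₂. Medium then replaced by compound dilutions in medium with 2% DMSO for overnight incubation. Viability read by CellTiter Aqueous One MTS absorbance at 490 nm.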
# [8] = Inhibition of Neisseria meningitidis 2C43 hldE-K expressed in Escherichia coli BL21 using beta-heptose 7-phosphate as substrate incubated for 30 mins prior to substrate addition measured after 30 mins by luminescence assay
# Procedure, shortened: (§2)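 HldE kinase luminescence assay as for E. coli, with enzyme at 20 nM for K. pneumoniae, 20 nM for N. meningitidis and 10 nM for S. marcescens. Heptose 7-phosphate and ATP each at 0.2 μM; 30 min preincubation and 30 min reaction at room temperature.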
# [9] = Inhibition of Serratia marcescens NEM017811 hldE-K expressed in Escherichia coli BL21 using beta-heptose 7-phosphate as substrate incubated for 30 mins prior to substrate addition measured after 30 mins by luminescence assay; procedure, shortened: as §2
# [10] = tested on: Klebsiella pneumoniae; assay: Inhibition of Klebsiella pneumoniae ATCC 700603 hldE-K expressed in Escherichia coli BL21 using beta-heptose 7-phosphate as substrate incubated for 30 mins prior to substrate addition measured after 30 mins by luminescence assay; conditions: ATCC 700603, BL21; procedure, shortened: as §2
# [11] = tested on: Escherichia coli; assay: Antimicrobial activity against wild type Escherichia coli O18:K1:H7 after overnight incubation; assay type: functional; procedure, shortened: as §1
# [12] = tested on: Escherichia coli; assay: Antimicrobial activity against hldE-deficient Escherichia coli O18:K1:H7 after overnight incubation; assay type: functional
smiles,measurement,setting,value
O=C(CO)NCCOc1ccc2sc(CNc3nncc(-c4c(Cl)cccc4Cl)n3)nc2c1,IC50,[1],0.071 µM
same,MIC,[2],4 mg/L
same,MIC,[3],> 32 mg/L
same,MIC,[4],> 32 mg/L
same,MIC,[5],> 32 mg/L
COc1cccc(OC)c1-c1cnnc(NCc2nc3cc(Cl)ccc3s2)n1,IC50,[1],1.6 µM
COc1cccc(OC)c1-c1cnnc(NCc2nc3ccc(Cl)cc3s2)n1,IC50,[1],27 µM
COc1ccc2sc(CNc3nncc(-c4c(C)cc(NC(C)=O)cc4C)n3)nc2c1,IC50,[1],0.24 µM
same,MIC,[2],> 32 mg/L
same,MIC,[3],> 32 mg/L
same,MIC,[4],> 32 mg/L
same,MIC,[5],> 32 mg/L
COc1ccc2sc(CNc3nncc(C(C)C)n3)nc2c1,IC50,[1],> 300 µM
Oc1ccc2sc(CNc3nncc(-c4c(O)ccc5ccccc45)n3)nc2c1,IC50,[6],> 300 µM
same,IC50,[1],0.02 µM
same,MIC,[2],0.063 mg/L
same,Activity,[7],20 µg/mL
same,IC50,[8],1.3 µM
same,IC50,[9],0.041 µM
same,MIC,[3],> 32 mg/L
same,MIC,[4],2 mg/L
same,IC50,[10],0.085 µM
same,MIC,[5],2 mg/L
CO[C@@H]1[C@@H](OC(N)=O)[C@@H](O)[C@H](Oc2ccc3c(O)c(NC(=O)c4ccc(O)c(CC=C(C)C)c4)c(=O)oc3c2C)OC1(C)C [NOVOBIOCIN],MIC,[11],32 mg/L
same,MIC,[12],0.5 mg/L
COc1cccc(OC)c1-c1cnnc(NCc2nc3ccccc3o2)n1,IC50,[1],34 µM
COc1cccc(OC)c1-c1cnnc(NCc2nc3ccc(NC(C)=O)cc3s2)n1,IC50,[1],49 µM
NCCOc1ccc2sc(CNc3nncc(-c4c(Cl)cccc4Cl)n3)nc2c1,IC50,[1],0.185 µM
COc1cccc(OC)c1-c1cnnc(N(CC(=O)O)Cc2nc3ccccc3s2)n1,IC50,[1],2 µM
COc1cccc(OC)c1-c1cnnc(N(CCC(=O)O)Cc2nc3ccccc3s2)n1,IC50,[1],46 µM
COc1cccc(OC)c1-c1cnnc(NCc2nc3ccccc3[nH]2)n1,IC50,[1],> 300 µM
COc1ccc2sc(CNc3nncc(-c4cc(Br)ccc4Cl)n3)nc2c1,IC50,[1],0.76 µM
COc1cccc(OC)c1-c1cnnc(NCc2nc3cc(NC(C)=O)ccc3s2)n1,IC50,[1],7.6 µM
COc1cccc(OC)c1-c1cnnc(N2CCCCC2c2nc3ccccc3s2)n1 (stereo not drawn),IC50,[1],> 300 µM
COc1ccc2sc(CNc3nncc(-c4ccccc4Cl)n3)nc2c1,IC50,[1],1.4 µM
COc1ccc2sc(CNc3nncc(-c4c(C)cc(N)cc4C)n3)nc2c1,IC50,[1],0.32 µM
COc1cccc(OC)c1-c1cnnc(N(C)Cc2nc(C)c(C)s2)n1,IC50,[1],5 µM
COc1cccc(OC)c1-c1cnnc(NCc2cc3ccccc3s2)n1,IC50,[1],> 300 µM
COc1cccc(OC)c1-c1cnnc(NCc2nc3cc(C)ccc3s2)n1,IC50,[1],1.5 µM
COc1ccc2sc(CNc3nncc(-c4c(C)cc(-c5ccc(OC)nc5)cc4C)n3)nc2c1,IC50,[1],0.89 µM
COc1cccc(OC)c1-c1cnnc(NCc2cc(C)n(C)n2)n1,IC50,[1],25 µM
COc1cccc(OC)c1-c1cnnc(OCc2nc(C)c(C)s2)n1,IC50,[1],40 µM
CCOC(=O)c1sc(CNc2nncc(-c3c(OC)cccc3OC)n2)nc1C,IC50,[1],> 300 µM
COc1ccc2sc(CNc3nncc(-c4c(C)cccc4O)n3)nc2c1,IC50,[6],> 300 µM
same,IC50,[1],0.069 µM
same,MIC,[2],8 mg/L
same,IC50,[8],9.8 µM
same,IC50,[9],0.16 µM
same,MIC,[3],> 32 mg/L
same,MIC,[4],> 32 mg/L
same,IC50,[10],0.43 µM
same,MIC,[5],> 32 mg/L
COc1ccc2sc(CNc3nncc(N4CCCCC4CO)n3)nc2c1 (stereo not drawn),IC50,[1],> 300 µM
COc1cccc(OC)c1-c1cnnc(NCc2nc3cc(OCC(=O)O)ccc3s2)n1,IC50,[1],0.25 µM
COc1ccc2sc(CNc3nncc(-c4c(F)cccc4F)n3)nc2c1,IC50,[1],2.4 µM
COc1ccc2sc(CNc3nncc(C(C)(C)O)n3)nc2c1,IC50,[1],> 300 µM
COc1cccc(OC)c1-c1cnnc(NCc2nc3c(s2)CCCC3)n1,IC50,[1],1.9 µM
NC(=O)COc1ccc2sc(CNc3nncc(-c4c(Cl)cccc4Cl)n3)nc2c1,IC50,[1],0.067 µM
same,MIC,[2],> 32 mg/L
same,MIC,[3],> 32 mg/L
same,MIC,[4],> 32 mg/L
same,MIC,[5],> 32 mg/L
COc1ccc2sc(CNc3nncc(-c4c(C)cc(Br)cc4C)n3)nc2c1,IC50,[1],1.2 µM
COc1cccc(OC)c1-c1cnnc(NCc2nc3cc(N)ccc3s2)n1,IC50,[1],1.4 µM
COc1ccc2sc(CNc3nncc(-c4c(Cl)cccc4Cl)n3)nc2c1,IC50,[6],> 300 µM
same,IC50,[1],0.13 µM
same,MIC,[2],> 32 mg/L
same,IC50,[8],13 µM
same,IC50,[9],1.2 µM
same,MIC,[3],> 32 mg/L
same,MIC,[4],> 32 mg/L
same,IC50,[10],2.3 µM
same,MIC,[5],> 32 mg/L
COc1cccc(OC)c1-c1cnnc(NCc2nc(C)c(C)s2)n1,IC50,[1],6 µM
COc1ccc2sc(CNc3nncc(-c4cc(-c5cccnc5)ccc4Cl)n3)nc2c1,IC50,[1],0.15 µM
COc1ccc2sc(CNc3nncc(-c4c(OC)cccc4OC)n3)nc2c1,IC50,[1],0.67 µM
CN(C)CCOc1ccc2sc(CNc3nncc(-c4c(Cl)cccc4Cl)n3)nc2c1,IC50,[1],0.082 µM
same,MIC,[2],4 mg/L
same,Activity,[7],> 32 µg/mL
same,MIC,[3],> 32 mg/L
same,MIC,[4],32 mg/L
same,MIC,[5],16 mg/L
COc1cccc(OC)c1-c1cnnc(NCc2ccc3ccccc3n2)n1,IC50,[1],> 300 µM
COc1cccc(OC)c1-c1cnnc(NC(C)c2nc(C)c(C)s2)n1 (stereo not drawn),IC50,[1],54 µM
Oc1ccc2sc(CNc3nncc(-c4c(Cl)cccc4Cl)n3)nc2c1,IC50,[1],0.075 µM
same,MIC,[2],> 32 mg/L
same,MIC,[3],> 32 mg/L
same,MIC,[4],> 32 mg/L
same,MIC,[5],> 32 mg/L
COc1cccc(OC)c1-c1cnnc(NCc2nc3ccc(O)cc3s2)n1,IC50,[1],3.4 µM
COc1ccc2sc(CNc3nncc(-c4c(C)cccc4C)n3)nc2c1,IC50,[1],0.36 µM
same,MIC,[2],> 32 mg/L
same,MIC,[3],> 32 mg/L
same,MIC,[4],> 32 mg/L
same,MIC,[5],> 32 mg/L
COc1cccc(OC)c1-c1cnnc(NCc2nc(C)c(CCO)s2)n1,IC50,[1],> 300 µM
COc1ccc2sc(CNc3nncc(-c4cc(-c5ccn[nH]5)ccc4Cl)n3)nc2c1,IC50,[1],0.053 µM
same,MIC,[2],> 32 mg/L
same,MIC,[3],> 32 mg/L
same,MIC,[4],> 32 mg/L
same,MIC,[5],> 32 mg/L
CS(=O)(=O)NC(=O)COc1ccc2sc(CNc3nncc(-c4c(Cl)cccc4Cl)n3)nc2c1,IC50,[1],0.016 µM
same,MIC,[2],> 32 mg/L
same,MIC,[3],> 32 mg/L
same,MIC,[4],> 32 mg/L
same,MIC,[5],> 32 mg/L
COc1cccc(OC)c1-c1cnnc(NCc2nc3ccc(CO)cc3s2)n1,IC50,[1],15 µM
COc1cccc(OC)c1-c1cnnc(NCc2cc(C)c(C)o2)n1,IC50,[1],> 300 µM
COC(=O)c1ccc2nc(CNc3nncc(-c4c(OC)cccc4OC)n3)sc2c1,IC50,[1],89 µM
Cc1oc(-c2ccccc2)nc1C(=O)N(CC(=O)O)Cc1ccccn1,IC50,[1],51 µM
COc1cccc(OC)c1-c1cnnc(N(CCCO)Cc2nc3ccccc3s2)n1,IC50,[1],> 300 µM
COc1ccc2sc(CNc3nncc(-c4cc(NC(C)=O)ccc4Cl)n3)nc2c1,IC50,[1],1.4 µM
O=C(O)COc1ccc2sc(CNc3nncc(-c4c(Cl)cccc4Cl)n3)nc2c1,IC50,[6],> 300 µM
same,IC50,[1],0.019 µM
same,MIC,[2],32 mg/L
same,IC50,[8],1.8 µM
same,IC50,[9],0.041 µM
same,MIC,[3],> 32 mg/L
same,MIC,[4],> 32 mg/L
same,IC50,[10],0.1 µM
same,MIC,[5],> 32 mg/L
COc1cccc(OC)c1-c1cnnc(NCc2ccccn2)n1,IC50,[1],> 300 µM
OCCOc1ccc2sc(CNc3nncc(-c4c(Cl)cccc4Cl)n3)nc2c1,IC50,[1],0.018 µM
same,MIC,[2],0.5 mg/L
same,Activity,[7],> 32 µg/mL
same,MIC,[3],> 32 mg/L
same,MIC,[4],16 mg/L
same,MIC,[5],32 mg/L
COc1ccc2sc(CNc3nncc(N4[C@H](C)CCC[C@@H]4C)n3)nc2c1,IC50,[1],> 300 µM
NCC(=O)NCCOc1ccc2sc(CNc3nncc(-c4c(Cl)cccc4Cl)n3)nc2c1,IC50,[1],0.1 µM
same,MIC,[2],4 mg/L
same,Activity,[7],18 µg/mL
same,MIC,[3],> 32 mg/L
same,MIC,[4],32 mg/L
same,MIC,[5],32 mg/L
COc1ccc2sc(CNc3nncc(-c4c(C)cc(NCCN(C)C)cc4C)n3)nc2c1,IC50,[1],0.082 µM
same,MIC,[2],> 32 mg/L
same,MIC,[3],> 32 mg/L
same,MIC,[4],> 32 mg/L
same,MIC,[5],> 32 mg/L
COc1cccc(OC)c1-c1cnnc(NCc2nc3cc(O)ccc3s2)n1,IC50,[1],0.39 µM
COc1cccc(OC)c1-c1cnnc(NCc2nc3ccccc3n2C)n1,IC50,[1],> 300 µM
COc1ccc2sc(CNc3nncc(-c4c(C)cc(C#N)cc4C)n3)nc2c1,IC50,[1],1.4 µM
COc1ccc2sc(CNc3nncc(-c4c(OC)ccc5ccccc45)n3)nc2c1,IC50,[1],0.051 µM
same,MIC,[2],> 32 mg/L
same,MIC,[3],> 32 mg/L
same,MIC,[4],> 32 mg/L
same,MIC,[5],> 32 mg/L
